# From ChEMBL document CHEMBL3271980, “Synthesis and some pharmacological properties of oxytocin analogues having L-thiazolidine-4-carboxylic acid in position 7” (1976)
# Assays:
# Assay type in all cases: functional
# [1] = Induction of oxytocic activity in rat uterus
# In short: (§1)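 Purified analogues assayed for oxytocic, avian vasodepressor and rat pressor activity. Potency was measured against the U.S.P. posterior pituitary reference standard using a four-point assay design.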
# Gallus gallus = test: Induction of vasodepressor activity in conscious chicken; in short: as §1
# Rattus norvegicus [2] = species: Rattus norvegicus; test: Effect on pressor activity in rat; in short: as §1
# Rattus norvegicus [3] = species: Rattus norvegicus; test: Effect on rat blood pressure relative to bradykinin
# Rattus norvegicus [4] = species: Rattus norvegicus; test: Effect on rat uterus activity relative to bradykinin
SMILES,Activity [1] [U/mg],Activity (Gallus gallus) [U/mg],Activity (Rattus norvegicus [2]) [U/mg],Activity (Rattus norvegicus [3]) [%],Activity (Rattus norvegicus [4]) [%]
CC[C@H](C)[C@@H]1NC(=O)[C@H](Cc2ccc(O)cc2)NC(=O)CCSSC[C@@H](C(=O)N2CSC[C@H]2C(=O)N[C@@H](CC(C)C)C(=O)NCC(N)=O)NC(=O)[C@H](CC(N)=O)NC(=O)[C@H](CCC(N)=O)NC1=O,1538,2039,1.69,–,–
CC[C@H](C)[C@@H]1NC(=O)[C@H](Cc2ccc(O)cc2)NC(=O)CCSSC[C@@H](C(=O)N2CCC[C@H]2C(=O)N[C@@H](CC(C)C)C(=O)NCC(N)=O)NC(=O)[C@H](CC(N)=O)NC(=O)[C@H](CCC(N)=O)NC1=O,803,975,1.44,–,–
CC[C@H](C)[C@@H]1NC(=O)[C@H](Cc2ccc(O)cc2)NC(=O)[C@@H](N)CSSC[C@@H](C(=O)N2CSC[C@H]2C(=O)N[C@@H](CC(C)C)C(=O)NCC(N)=O)NC(=O)[C@H](CC(N)=O)NC(=O)[C@H](CCC(N)=O)NC1=O,1180,720,3.46,–,–
N=C(N)NCCC[C@H](NC(=O)[C@H](Cc1ccccc1)NC(=O)[C@@H]1CCCN1C(=O)[C@H](CO)NC(=O)[C@H](Cc1ccccc1)NC(=O)CNC(=O)[C@@H]1CSCN1C(=O)[C@@H]1CCCN1C(=O)[C@@H](N)CCCNC(=N)N)C(=O)O,–,–,–,26,46
CC[C@H](C)[C@@H]1NC(=O)[C@H](Cc2ccc(O)cc2)NC(=O)[C@@H](N)CSSC[C@@H](C(=O)N2CCC[C@H]2C(=O)N[C@@H](CC(C)C)C(=O)NCC(N)=O)NC(=O)[C@H](CC(N)=O)NC(=O)[C@H](CCC(N)=O)NC1=O [OXYTOCIN],546,507,3.1,–,–
